Screens from PubChem.
A selection: hits, their analogues and other compounds. The true share with any hit is near 2.4%.
rRNA inh HTS = inhibitors of bacterial rRNA selective over humanized ribosomes; E. coli WT GFP vs humanized-ribosome RFP mutants, fluorescence, 24 h; active compounds read low; DMSO median 0, no signal -100; GFP signal change (wild-type ribosome), % (concentration not given with the values); actives 1.6% (n = 350,000); AID 720706;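 active = significant combined selectivity score with lowered wild-type GFP, culture density cut under 30%, mutant RFP and density less affected; inactive = any of these conditions unmet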
PGC1a acetyl inh = PGC1a acetylation modulation, inhibitor mode. U2OS PGC1a acetylation, AlphaScreen anti-acetyl-lysine; with virally co-expressed GCN5 acetyltransferase. inhibition, % at 15.6 µM. actives 0.17% (n = 350,000). AID 651687;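 active = every replicate shows inhibition of at least 40%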
ARNT-TACC3 inh = disrupts binding between human ARNT and TACC3; inhibition, % at 9.99 µM; AID 623870; AlphaScreen His-ARNT PAS-B/GST-TACC3 binding, luminescence; TACC3 fragment carries E629A point mutation; actives 0.66% (n = 390,000); Q9Y6A5;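 active = mean inhibition of replicates at least 50% and at least half of replicates each reaching 50%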
Casp6 inh = blocks human caspase-6 cleavage activity; AID 686996; P55212; actives 0.53% (n = 350,000); purified caspase-6, Z-VEID-R110 cleavage fluorescence; inhibition, % at 12.5 µM;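 active = mean inhibition across replicates at least about 35%, with every replicate also reaching that limit, limit read from the data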
Target sequence (P55212 24-179 limits assumed): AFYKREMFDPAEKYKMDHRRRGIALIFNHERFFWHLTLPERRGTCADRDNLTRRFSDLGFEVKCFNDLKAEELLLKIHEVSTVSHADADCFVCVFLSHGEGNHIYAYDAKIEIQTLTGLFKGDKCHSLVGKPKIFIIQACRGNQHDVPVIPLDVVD
Target sequence (P55212 194-293 limits assumed): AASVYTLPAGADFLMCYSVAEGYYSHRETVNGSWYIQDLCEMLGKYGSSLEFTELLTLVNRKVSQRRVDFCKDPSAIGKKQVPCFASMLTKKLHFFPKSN
ERAP1 HTS inh = blocks human ERAP1 aminopeptidase activity; Q9NZ08; recombinant ERAP1, Leu-AMC fluorescence, 60 min; inhibition, % at 10.7 µM; actives 0.15% (n = 340,000); AID 652197;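 active = mean replicate inhibition of at least 30%, or all replicates individually reaching that 30% level; inactive = mean below 30% and not every replicate reaching it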
S100A4 MyoIIA = S100A4-myosin IIA interaction inhibition | S100A4/TAMRA-MyoIIA peptide fluorescence polarization | inhibition, % at 10.7 µM | actives 0.14% (n = 360,000) | AID 652163;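 active = mean inhibition of at least 70% across replicates, with every replicate also reaching that level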
Target sequence (P26447 whole entry, looked up): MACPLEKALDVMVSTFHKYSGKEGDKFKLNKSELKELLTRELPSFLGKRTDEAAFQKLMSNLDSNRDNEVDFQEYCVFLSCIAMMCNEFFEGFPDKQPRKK
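Assay system: human S100A4 monomer with TAMRA-labelled myosin IIA peptide / Buffer or medium: Calcium-containing HEPES buffer, pH 7.2 / Reagent: TAMRA-labelled myosin IIA heavy-chain peptide probe, 5 nM / Compound: one dose per compound / Timing: polarization read 5 min after assay mix addition, stable 5–60 min / Benchmarks: neutral control DMSO, positive control TFP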
Each line names hits and unclear results; the compound was inactive in the other large screens.

CCNC(=O)C[C@H]1CC[C@H]2[C@@H](COC[C@H](O)CN2C(=O)Nc2cccc(OC)c2)O1	none (no result: Casp6 inh, ERAP1 HTS inh, S100A4 MyoIIA)
CO[C@@H]1CN(C)C(=O)c2ccc(NS(=O)(=O)c3ccc(Cl)cc3)cc2OC[C@H](C)N(C)C[C@H]1C	none
O=C(CCC1CCN(Cc2ccccc2Cl)CC1)NC1CC1	PGC1a acetyl inh 94.6 (no result: ARNT-TACC3 inh)
CN(C)CC1CC/C(=C\c2ccc(O)cc2)C1=O (stereo unspecified)	rRNA inh HTS -31 (no result: PGC1a acetyl inh)
Cc1ccc(C(=O)Nc2ccc(N3CCCC3)cc2)c(C)c1	rRNA inh HTS -36
O=C1N(Cc2ccccc2)CC2(Br)COCOC12O (stereo unspecified)	ARNT-TACC3 inh 8.9
COc1cc(CN2CC3(CN(C(=O)Nc4c(C)noc4C)C3)c3c(n(C)c4cc(OC)ccc34)[C@H]2CO)cc(OC)c1	none (no result: ARNT-TACC3 inh)
CS/C(=N\S(=O)(=O)c1cccs1)Nc1ccc(Br)cc1F	none
CC(C)c1ccc2c(c1)C(N1CCN(C)CC1)Cc1cccnc1S2 (stereo unspecified)	rRNA inh HTS -22.3 (no result: PGC1a acetyl inh)
CC(=O)N1c2ccc(S(=O)(=O)N(C)CC(=O)NCc3ccc(C)cc3)cc2CC1C (stereo unspecified)	Casp6 inh 71.6 (no result: ARNT-TACC3 inh)
CN1CCCN(c2cc(-c3ccc4ccccc4c3)nc3ccnn23)CC1	S100A4 MyoIIA 138.9 (no result: PGC1a acetyl inh, ARNT-TACC3 inh)
C[C@@H]1CN([C@@H](C)CO)S(=O)(=O)c2ccc(C3=CCCCC3)cc2O[C@H]1CN(C)C(=O)Cc1cccnc1	none
Nc1ccc2c(c1)C(=O)c1cc(N)c(Cl)cc1-2	rRNA inh HTS -18.6
C/C(=N\NC(=O)C1CCCN(S(=O)(=O)c2ccccc2)C1)c1ccccn1 (stereo unspecified)	ARNT-TACC3 inh 53 (no result: rRNA inh HTS, Casp6 inh, ERAP1 HTS inh, S100A4 MyoIIA)
CN1C(=O)c2cc(NC(=O)Nc3ccccc3)ccc2OC[C@@H]2O[C@@H](CC(=O)O)CC[C@H]21	none (no result: PGC1a acetyl inh, ARNT-TACC3 inh, Casp6 inh, ERAP1 HTS inh, S100A4 MyoIIA)
O=C(Nc1ccc2c(c1)OCCO2)C(=S)NCc1ccccc1	rRNA inh HTS -32
COc1ccc(S(=O)(=O)N2CCC3(CC2)CN(C(=O)c2cccnc2)[C@@H](CO)c2c3c3ccc(OC)cc3n2C)cc1	none (no result: PGC1a acetyl inh, ARNT-TACC3 inh)
COCC(=O)N1[C@@H](CO)[C@@H](c2ccccc2)C12CN(Cc1cccc(OC)c1)C2	none (no result: PGC1a acetyl inh, ARNT-TACC3 inh, Casp6 inh, ERAP1 HTS inh, S100A4 MyoIIA)
C[C@H](CO)N1C[C@H](C)[C@@H](CN(C)Cc2ccc(Oc3ccccc3)cc2)Oc2ccc(NC(=O)Nc3cccc4ccccc34)cc2CC1=O	ARNT-TACC3 inh 76.4
COc1ccc(-c2nc(C#N)c(N3CCCCCC3)o2)cc1OC	rRNA inh HTS -23 (no result: PGC1a acetyl inh)
CCN(CC)CCN(C(=O)c1ccc2c(c1)CCCC2)c1nc2ccc(C)cc2s1	none (no result: PGC1a acetyl inh)
COc1ccc2c3c([nH]c2c1)[C@H](CO)N(C(=O)c1ccccc1)CC31CCN(C(=O)CC2CC2)CC1	none (no result: ARNT-TACC3 inh, Casp6 inh)
O=C(NCc1ccc2c(c1)OCO2)C(C(=O)c1ccccc1)n1cc(Cl)ccc1=O (stereo unspecified)	none (no result: PGC1a acetyl inh)
CO[C@H]1CN(C)C(=O)c2cc(NC(=O)c3ccccc3F)ccc2OC[C@@H](C)N(C(C)=O)C[C@@H]1C	PGC1a acetyl inh 130.3
CCCC(=O)NC(c1ccccc1)c1c(O)ccc2ccccc12 (stereo unspecified)	none
O=C(O)CN1C(=O)/C(=C\c2cc(Br)ccc2OCc2ccc(F)cc2)SC1=S	Casp6 inh 38.5
COCC(=O)N1[C@@H](CO)[C@H](c2ccccc2)[C@@H]1CN(C)C(=O)c1cccnc1	none
O=c1[nH]c(CN2CCN(c3ccc(O)cc3)CC2)nc2scc(-c3ccc(Cl)cc3)c12	rRNA inh HTS -24 (no result: PGC1a acetyl inh)
O=C(N/N=C/c1ccccc1C(F)(F)F)c1ccc(O)cc1	rRNA inh HTS -29
COc1ccc(NC(=O)N(C)C[C@H]2OCCCC[C@@H](C)Oc3ccc(N(C)C)cc3C(=O)N([C@@H](C)CO)C[C@@H]2C)cc1	Casp6 inh 52.1
CO[C@H](CN(C)C(=O)c1ccccc1F)[C@@H](C)CN([C@H](C)CO)S(=O)(=O)c1ccc(F)cc1	none
CCOc1ccc(S(=O)(=O)N(C)c2ccc(OCC(=O)N3c4ccc(C)cc4C4CN(C)CCC43)cc2)cc1 (stereo unspecified)	PGC1a acetyl inh 75
COc1ccc(C)cc1NS(=O)(=O)c1ccc2c(c1)N(C)CCO2	S100A4 MyoIIA 83.8
Cc1ccc(CSc2nnc([C@@H]3CCCN3C(=O)OC(C)(C)C)o2)cc1	rRNA inh HTS -15.6
COc1ccc2c3c(n(C)c2c1)[C@@H](CO)N(C(=O)Nc1ccc(F)cc1)CC31CN(Cc2cccc(F)c2)C1	none (no result: PGC1a acetyl inh, ARNT-TACC3 inh, Casp6 inh, ERAP1 HTS inh, S100A4 MyoIIA)
CN(Cc1ccccc1)CC(O)COc1ccc(CNCCc2ccncc2)cc1 (stereo unspecified)	none
Cc1ccc(S(=O)(=O)N(C)C[C@@H]2OCCCC[C@H](C)Oc3ccc(NC(=O)Nc4cccc5ccccc45)cc3C(=O)N([C@H](C)CO)C[C@H]2C)cc1	none
Cc1noc(NS(=O)(=O)c2ccc(NC(=O)c3cc(S(=O)(=O)N(C)c4ccccc4)ccc3Cl)cc2)c1C	none
CCn1nc(C(=O)OCc2cccc(S(=O)(=O)N(C)C)c2)c2ccccc2c1=O	rRNA inh HTS -25 (no result: PGC1a acetyl inh)
O=C(NCC[C@@H]1CC[C@@H](NC(=O)C2CCOCC2)[C@@H](CO)O1)Nc1ccc(Cl)cc1	none (no result: ARNT-TACC3 inh)
O=C(C[C@H]1CC[C@@H](NS(=O)(=O)c2ccc(F)cc2)[C@@H](CO)O1)NC1CCC1	none
CCC/C(=C1/c2ccccc2C(=O)N1c1ccccc1)c1ccc2[nH]ccc2c1	none
Brc1ccc(/C=N/n2cnnc2)s1	rRNA inh HTS -51
CS(=O)(=O)N1CCN(c2ccnc3cc(Cl)ccc23)CC1	none
CCC(=O)Nc1ccc2c(c1)OC[C@H](C)N(Cc1ccncc1)C[C@@H](C)[C@H](OC)CN(C)C2=O	none (no result: ARNT-TACC3 inh)
Cc1ccccc1-c1ccc([C@H]2[C@H](CO)N3C(=O)CN(C(=O)c4ccncc4)C[C@@H]23)cc1	none (no result: ARNT-TACC3 inh)
CC(C)CN(C(=O)CSc1nn(-c2ccc(Cl)cc2)c(=S)s1)C1CCS(=O)(=O)C1 (stereo unspecified)	ARNT-TACC3 inh 36
COc1ccccc1NC(=O)N1CC[C@H]2[C@@H]1c1cc(-c3ccccc3)ccc1N(C)[C@H]2CO	none
CC(=O)Nc1ccc(NC(=O)C(C)OC(=O)CCCc2c[nH]c3ccccc23)cc1 (stereo unspecified)	none (no result: PGC1a acetyl inh)
CCOC(=O)c1cnc(-n2nc(C)cc2C)nc1N1CCOCC1	ARNT-TACC3 inh 49.7 (no result: rRNA inh HTS, Casp6 inh, ERAP1 HTS inh, S100A4 MyoIIA)
Cc1ccc(/C=C/C(=O)O)cc1S(=O)(=O)N1CCCc2ccccc21	none (no result: ERAP1 HTS inh)
COc1ccccc1NC(=O)N[C@H]1CC[C@@H](CC(=O)N2CCC(Cc3ccccc3)CC2)O[C@H]1CO	none
COc1ccc(OC)c(NC(=O)CSc2nn3c(=O)c(C)nnc3s2)c1	ARNT-TACC3 inh 69.0 (no result: PGC1a acetyl inh)
